Measurements published in ChEMBL document CHEMBL5344453, “Selective Recognition of c-KIT 1 G-Quadruplex by Structural Tuning of Heteroaromatic Scaffolds and Side Chains” (ACS Med Chem Lett, 2024).
Active and inactive are the calls of the source. No cut-off for these calls is given here.

Experiments:
[1] = Cytotoxicity against HEK293 cells assessed as cell viability measured after 24 hrs by XTT formazan assay; type: toxicity, cell-based; conditions: human
[2] = system: K562; experiment: Attenuation of proto-oncogene expression in human c-KIT-positive K562 cells assessed as reduction in c-MYC oncogene expression at 3 uM measured after 24 hrs by qRT-PCR analysis relative to control; type: functional
Outline: (§1)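 K562 cells treated 24 h at two doses per ligand (3 and 6 μM, 5.5 and 11 μM; positive control 2 and 4 μM). c-KIT, c-MYC and BCL-2 mRNA measured by qRT-PCR and normalized to housekeeping gene 18s, relative to untreated control.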

[3] = system: Quadruplex DNA; experiment: Stabilization of G-quadruplex c-KIT1 5-FAM-GGGAGGGCGCTGGGAGGAGGG-TAMRA-3 (unknown origin) assessed as change in melting temperature at 3 uM incubated for 1 hr in dark condition by FRET-based melting assay; type: nucleic-acid assay
Outline: (§2)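 FRET melting of dual-fluorophore (FAM/TAMRA) tagged G-quadruplex (200 nM) in 60 mM potassium cacodylate, pH 7.4. The screen used 1 μM ligand; dose series used 1, 3, 5, 7 and 10 μM. ΔTm was taken against the Tm of the same oligonucleotide without ligand.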

[4] = system: Quadruplex DNA; experiment: Binding affinity to excessive G-quadruplex c-KIT1 5-FAM-GGGAGGGCGCTGGGAGGAGGG-TAMRA-3 (unknown origin) assessed as fold increase in fluorescence intensity at 1 uM incubated for 1 hr in dark condition by fluorescence spectroscopy assay relative to VEGF; type: nucleic-acid assay
Outline: (§3)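 Ligand (1.0 μM) titrated to saturation with increasing G-quadruplex in 100 mM Tris-KCl buffer, pH 7.4. The value is the ratio of the c-KIT 1 fold change in fluorescence intensity to the fold change obtained with VEGF or c-KIT 2.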

[5] = system: Quadruplex DNA; experiment: Binding affinity to excessive G-quadruplex c-KIT1 5-FAM-GGGAGGGCGCTGGGAGGAGGG-TAMRA-3 (unknown origin) assessed as fold increase in fluorescence intensity at 1 uM incubated for 1 hr in dark condition by fluorescence spectroscopy assay; type: nucleic-acid assay
Outline: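 Fluorimetric titration in 100 mM Tris-KCl buffer, pH 7.4. Ligand fixed at 1.0 μM and titrated with increasing concentrations of each G-quadruplex until fluorescence saturation. The fold increase in ligand fluorescence intensity was read, and Kd was derived from the titration plot.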

[6] = system: Quadruplex DNA; experiment: Stabilization of G-quadruplex c-KIT1 5-FAM-GGGAGGGCGCTGGGAGGAGGG-TAMRA-3 (unknown origin) assessed as change in melting temperature at 5 uM incubated for 1 hr in dark condition by FRET-based melting assay; type: nucleic-acid assay; outline: as §2
[7] = system: Quadruplex DNA; experiment: Stabilization of G-quadruplex c-MYC 5-FAM-TGGGGAGGGTGGGGAGGGTGGGGAAGG-TAMRA- 3 (unknown origin) assessed as change in melting temperature at 1 uM incubated for 1 hr in dark condition by FRET-based melting assay; type: nucleic-acid assay
Outline: (§4)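 FRET melting of dual-fluorophore-tagged oligonucleotides (200 nM) in 60 mM potassium cacodylate buffer, pH 7.4, with ligand at 1 μM; ΔTm taken against the ligand-free oligonucleotide Tm as control.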

[8] = system: Quadruplex DNA; experiment: Stabilization of G-quadruplex VEGF 5-FAM-CGGGGCGGGCCGGGGGCGGGGT-TAMRA-3 (unknown origin) assessed as change in melting temperature at 10 uM incubated for 1 hr in dark condition by FRET-based melting assay; type: nucleic-acid assay; outline: as §2
[9] = system: K562; experiment: Induction of cell cycle arrest in human K562 cells assessed as accumulation at G0/G1 phase at 6 uM incubated for 24 hrs by propidium iodide based assay; type: functional
Outline: (§5)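 K562 cells were treated with ligand (3 and 6 μM or 5.5 and 11 μM) and stained with propidium iodide. The fraction of cells in each cell-cycle phase was determined by flow cytometry.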

[10] = system: K562; experiment: Attenuation of proto-oncogene expression in human c-KIT-positive K562 cells assessed as reduction in BCL-2 oncogene expression at 3 uM measured after 24 hrs by qRT-PCR analysis relative to control; type: functional; outline: as §1
[11] = system: K562; experiment: Induction of cell cycle arrest in human K562 cells assessed as accumulation at G0/G1 phase at 3 uM incubated for 24 hrs by propidium iodide based assay; type: functional; outline: as §5
[12] = target: Quadruplex DNA; experiment: Binding affinity to G-quadruplex VEGF 5-FAM-CGGGGCGGGCCGGGGGCGGGGT-TAMRA-3 (unknown origin) assessed as dissociation constant by fluorescence spectroscopy assay; type: nucleic-acid assay
Outline: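 Fluorimetric titration of ligand held at 1.0 μM with increasing concentrations of G4 or dsDNA until saturation. Change in ligand fluorescence intensity was fitted for Kd. Run in 100 mM Tris-KCl buffer, pH 7.4.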

[13] = system: Quadruplex DNA; experiment: Binding affinity to G-quadruplex c-KIT1 5-FAM-GGGAGGGCGCTGGGAGGAGGG-TAMRA-3 (unknown origin) assessed as stability by CD spectra analysis; type: nucleic-acid assay
[14] = system: Quadruplex DNA; experiment: Stabilization of G-quadruplex BCL2 5-FAM-AGGGGCGGGCGCGGGAGGAAGGGGGCGGGAGCGGGGCTG-TAMRA-3 (unknown origin) assessed as change in melting temperature at 10 uM incubated for 1 hr in dark condition by FRET-based melting assay; type: nucleic-acid assay; outline: as §2
[15] = system: Quadruplex DNA; experiment: Stabilization of G-quadruplex h-TELO 5-FAM-TTGGGTTAGGGTTAGGGTTAGGGA-TAMRA-3 (unknown origin) assessed as change in melting temperature at 10 uM incubated for 1 hr in dark condition by FRET-based melting assay; type: nucleic-acid assay; outline: as §2
[16] = target: Quadruplex DNA; experiment: Binding affinity to G-quadruplex BCL-2 5-FAM-AGGGGCGGGCGCGGGAGGAAGGGGGCGGGAGCGGGGCTG-TAMRA-3 (unknown origin) assessed as dissociation constant by measuring thermogram by isothermal titration calorimetry (ITC) assay; type: nucleic-acid assay
Outline: (§6)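 ITC of ligand binding to folded G4 in 100 mM Tris-KCl buffer, pH 7.4. Kd and stoichiometry were obtained from the isothermal heat curve and binding isotherm.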

[17] = target: Quadruplex DNA; experiment: Binding affinity to G-quadruplex c-KIT 2 5-FAM-GGGCGGGCGCGAGGGAGGGG-TAMRA-3 (unknown origin) assessed as dissociation constant by measuring thermogram by isothermal titration calorimetry (ITC) assay; type: nucleic-acid assay; outline: as §6
[18] = system: K562; experiment: Induction of apoptosis in human K562 cells assessed as cell death at 3 uM incubated for 24 hrs by FITC-Annexin V and PI based flow cytometry relative to control; type: functional
Outline: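 K562 cells after ligand treatment dual-stained with annexin V and propidium iodide. Apoptotic cell populations (early and late) scored by flow cytometry dot plot analysis.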

[19] = system: Quadruplex DNA; experiment: Stabilization of G-quadruplex h-TELO 5-FAM-TTGGGTTAGGGTTAGGGTTAGGGA-TAMRA-3 (unknown origin) assessed as change in melting temperature at 1 uM incubated for 1 hr in dark condition by FRET-based melting assay; type: nucleic-acid assay; outline: as §4
[20] = system: Quadruplex DNA; experiment: Stabilization of G-quadruplex c-KIT1 5-FAM-GGGAGGGCGCTGGGAGGAGGG-TAMRA-3 (unknown origin) assessed as change in melting temperature at 1 uM incubated for 1 hr in dark condition by FRET-based melting assay; type: nucleic-acid assay; outline: as §4
[21] = system: Quadruplex DNA; experiment: Binding affinity to excessive G-quadruplex c-KIT1 5-FAM-GGGAGGGCGCTGGGAGGAGGG-TAMRA-3 (unknown origin) assessed as fold increase in fluorescence intensity at 1 uM incubated for 1 hr in dark condition by fluorescence spectroscopy assay relative to c-KIT2; type: nucleic-acid assay; outline: as §3

With `CN(C)CCCNC(=O)c1ccc(-n2cc(-c3ccc4[nH]c5ccccc5c4c3)nn2)cc1` the IC50 at 24 h [1] was greater than 50 µM, the inhibition at 3 µM [2] was 15% and the ΔTm [3] was 22.6 °C. The fold change (FC) [4] was 2.8, the fold change (FC) [5] was 5.2 and the ΔTm [6] was 25.5 °C. It also gave a ΔTm [7] of 3.2 °C, a ΔTm [8] of 11.2 °C and an Activity [9] of 79.7%. The inhibition at 3 µM [10] was 29%, the Activity [11] was 74.1% and the Kd [12] was 2.9 µM. For the same compound, the Activity [13] was “Active”, the ΔTm [14] was 12.1 °C and the ΔTm [15] was 20.3 °C. The Kd [16] was 10.8 µM, the Kd [17] was 20.9 µM and the Activity [18] was 35%. The ΔTm [19] was 4.5 °C, the ΔTm [20] was 20.1 °C and the fold change (FC) [21] was 3.2.
